Experimental data reported in article PMC11044231 (ACS Omega, 2024).

How the values were obtained:
[1] = test system: RAW 264.7 mouse macrophage cell line; format: cell-based; conditions: RAW264.7, 24 h, read-out: NO Production Inhibition (IC50)
How it was run: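 NO production inhibition is measured in RAW 264.7 macrophages, with dexamethasone as positive control and the value given as IC50.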

[2] = test system: MDA-MB-231S triple-negative breast cancer cell line; test: MTT antiproliferative assay, MDA-MB-231S; format: cell-based; conditions: 48 h, read-out: IC50, antiproliferative effect
How it was run: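 Antiproliferative test on MDA-MB-231S cells with DMSO as negative (vehicle) control and doxorubicin as positive control. Activity is reported as IC50.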

[3] = TAOC, total antioxidant capacity; conditions: read-out: TAOC EC50; concentration that results in an absorbance of 0.500
How it was run: (§1)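 Cell-free antioxidant assays, with Trolox and ascorbic acid as positive controls. Results are expressed as […] or as Trolox equivalents.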

[4] = HORAC, hydroxyl radical absorbance capacity; conditions: trolox equivalent
How it was run: as §1

[5] = ORAC, oxygen radical absorbance capacity; conditions: trolox equivalent
How it was run: as §1

C[C@@H]1C[C@H]2[C@@H]3CCC4=CC(=O)C=C[C@]4(C)[C@@]3(F)[C@@H](O)C[C@]2(C)[C@@]1(O)C(=O)CO [dexametasone, Dexamethasone]
IC50 [1]: 16.1 ± 1.02 µM

COc1cccc2c1C(=O)c1c(O)c3c(c(O)c1C2=O)C[C@@](O)(C(=O)CO)C[C@@H]3O[C@H]1C[C@H](N)[C@H](O)[C@H](C)O1 [doxorubicin]
IC50 [2]: 0.07 ± 0.01 µM

O=C1O[C@H]([C@@H](O)CO)C(O)=C1O [ascorbic acid]
EC50 [3]: 244 µM

Cc1c(C)c2c(c(C)c1O)CCC(C)(C(=O)O)O2 (stereo not drawn) [trolox]
HORAC (TE) [4]: 1 TE | EC50 [3]: 143 µM | ORAC (TE) [5]: 1 TE
